Here are results for seven compounds from ChEMBL document CHEMBL1137907, “Anticancer activity of 3-O-acyl and alkyl-(-)-epicatechin derivatives” (Bioorg Med Chem Lett, 2004).

As a reminder, the IC50 is the concentration that inhibits the measured activity by half. High values mean weaker potency, low ones greater potency.

The structures appear in SMILES notation.

Experiment [1] deals with PC-3. Put plainly: In vitro inhibitory concentration against PC-3 cell line in MTT assay was determined after 3 days incubation. Type of experiment: functional, cell-based. To be noted: Homo sapiens, PC-3, 72 h. In outline: (§1)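 MTT viability read-out in 96-well format, per Mosmann's method. Values are means of three experiments.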
Experiment [2] concerns SK-OV-3. Kind of experiment: In vitro inhibitory concentration against SKOV3 cell line in MTT assay was determined after 3 days incubation. It counts as functional, cell-based. To be noted: Homo sapiens, SK-OV-3, 72 h. An outline of the steps: as §1
In general terms: Tetrazolium dyes change colour on reduction, which living cells bring about.

Experiment [3] deals with U373 MG. Put plainly: In vitro inhibitory concentration against U373MG cell line in MTT assay was determined after 3 days incubation. It counts as functional, cell-based, U-373MG ATCC. The note with it: Homo sapiens, 72 h. In outline: as §1

For the compound `COc1cc(C(=O)O[C@@H]2Cc3c(O)cc(O)cc3O[C@@H]2c2ccc(O)c(O)c2)cc(OC)c1OC`, the IC50 in experiment [1] stood at 51.3 µM; in experiment [2], 50.1 µM; in experiment [3] it was 57.2 µM.

For the compound `COc1cc(CO[C@@H]2Cc3c(O)cc(O)cc3O[C@@H]2c2ccc(O)c(O)c2)cc(OC)c1OC`, the figures for the IC50 in experiment [1], in experiment [2] and in experiment [3] were 32.5 µM, 38.2 µM and 29.8 µM, respectively.

On to `O=C(O[C@@H]1Cc2c(O)cc(O)cc2O[C@@H]1c1ccc(O)c(O)c1)c1cc(F)cc(F)c1`, for which the IC50 in experiment [1] came out at 58.7 µM; in experiment [2] it was 78.2 µM; in experiment [3] it was 64.5 µM.

For the compound `O=C(O[C@@H]1Cc2c(O)cc(O)cc2O[C@@H]1c1ccc(O)c(O)c1)c1cc(F)c(F)c(F)c1`, the values for the concentration for half-maximal inhibition (IC50) in experiment [1], in experiment [2] and in experiment [3] were 71.9 µM, 61 µM and 59.2 µM, respectively.

Regarding `Oc1cc(O)c2c(c1)O[C@H](c1ccc(O)c(O)c1)[C@H](O)C2` [(-)-EPICATECHIN], the IC50 in experiment [1], in experiment [2] and in experiment [3] was more than 500 µM throughout.

In the case of `O=C(O[C@@H]1Cc2c(O)cc(O)cc2O[C@@H]1c1ccc(O)c(O)c1)c1cc(O)c(O)c(O)c1` [EPICATECHIN GALLATE], the IC50 is 168 µM in experiment [1], 185 µM in experiment [2] and 157 µM in experiment [3].

With `O=C(O[C@@H]1Cc2c(O)cc(O)cc2O[C@@H]1c1ccc(O)c(O)c1)c1ccc(OC(F)(F)F)cc1`, the IC50 in experiment [1] was 45.2 µM; in experiment [2] it was 47.3 µM; in experiment [3], 50.3 µM.
